Measurements of several laboratories.
Protocols differ between the studies behind these lines.
Target: Carbonic anhydrase 1 (CA1, Homo sapiens, UniProt P00915)
Read-out: enzyme activity
Mode: inhibitor

NC(=S)N/N=C1/c2ccccc2[C@@H]2[C@H]1[C@@H](c1ccoc1)[C@H](C(=O)c1ccco1)[C@H]2c1ccoc1 — IC50 (absorbance): 434 nM
Cc1c(Cl)c(=O)oc2cc(OCCCC[Se]C#N)ccc12 — Ki (stopped-flow): > 100000 nM
O=C(Nc1ccc2c(c1)C=CCP(=O)(O)O2)c1ccc([N+](=O)[O-])cc1 — Ki (stopped-flow): > 10000 nM
NC(=S)N/N=C1/c2ccccc2[C@@H]2[C@H]1[C@@H](c1cccs1)[C@H](C(=O)c1cccs1)[C@H]2c1cccs1 (racemic) — IC50 (absorbance): 774 nM
Cc1cc(=O)oc2cc(OCCCC[Se]C#N)ccc12 — Ki (stopped-flow): > 100000 nM
Cc1ccc(C(=O)Nc2ccc3c(c2)C=CCP(=O)(O)O3)cc1 — Ki (stopped-flow): > 10000 nM
CC(C)c1cc2c(c(O)c1O)[C@@]1(C(=O)O)CCCC(C)(C)[C@@H]1CC2 — IC50: 3.1 nM
CCOP1(=O)CC=Cc2cc(N)ccc2O1 (stereo not drawn) — Ki (stopped-flow): > 10000 nM
CC(C)c1cc2c(c(O)c1O)[C@@]13CCCC(C)(C)[C@@H]1C[C@@H]2OC3=O — Ki: 2.3 nM
Cc1ccc([C@H]2[C@H](C(=O)c3cccs3)[C@@H](c3cccs3)[C@@H]3c4ccccc4/C(=N/NC(N)=S)[C@@H]32)cc1 (racemic) — IC50 (absorbance): 1670 nM
CC(C)c1cc2c(c(O)c1O)[C@@]13CCCC(C)(C)[C@@H]1[C@@H](O)[C@@H]2OC3=O — IC50: 1.63 nM
COc1ccc(NC(=O)Nc2ccc3c(c2)C=CCP(=O)(O)O3)cc1 — Ki (stopped-flow): > 10000 nM
CC(C)c1cc2c(c(O)c1O)[C@@]13CCCC(C)(C)[C@@H]1[C@H](OC3=O)[C@H]2O — Ki: 0.12 nM
NC(=S)N/N=C1/c2ccccc2[C@@H]2[C@H]1[C@@H](c1ccccc1)[C@H](C(=O)c1ccccc1)[C@H]2c1ccccc1 (racemic) — IC50 (absorbance): 1550 nM
O=C(Nc1ccc2c(c1)C=CCP(=O)(O)O2)c1ccc(F)cc1 — Ki (stopped-flow): > 10000 nM
